Publication PMC5574666 (International Journal of Nanomedicine, 2017)
Values joined by “and” are separate entries in the source; they are usually repeats but may differ in a detail not shown here. Identical values can stand only once.

Experiments:
MCF-7 cells [1] = assay: Cytotoxicity MTT assay; assay type: cell-based, Human; conditions: 0.1-10 μg·mL^−1, 48 hours
[2] = In vivo pharmacokinetic study; conditions: male Sprague-Dawley rats, 5 mg·kg^−1 DOX i.v., n=6
MCF-7 cells [3] = assay: Cellular uptake; assay type: cell-based, Human; conditions: 6 and 24 h
Maximum tolerated dose = assay type: in vivo; conditions: BALB/c mice; for Animal death: 2 weeks
Procedure, shortened: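 Female BALB/c mice were randomized into three formulation groups. […] Body weight and survival were monitored daily for 2 weeks. MTD was taken as the highest dose causing neither death from systemic toxicity nor >15% body weight loss over the study.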

[4] = Biodistribution of DOX in tumor-bearing mice; assay type: in vivo; conditions: BALB/c nude mice bearing MCF-7/ADR tumors, 5 mg·kg^−1 DOX i.v., 1, 6, 12, 24 hours
MCF-7/ADR cells = assay: Cellular uptake; assay type: cell-based, Human; conditions: MCF-7/ADR cells compared with MCF-7 cells
Procedure, shortened: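 MCF-7 and MCF-7/ADR cells were grown in DMEM with 10% FBS and 1% penicillin-streptomycin at 37°C and 5% CO2. They were seeded at 5×10^4 per well in 24-well plates and grown 24 h.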

In vivo toxicity study = assay: In vivo toxicity study; design: species or system BALB/c nude mice
Procedure, shortened: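 Male BALB/c nude mice bearing MCF-7/ADR xenografts were randomized into five groups when tumors reached ~100 mm3. Groups received i.v. saline, carrier or test formulations. Body weight was tracked during the efficacy study. At its end, heart, liver, spleen, lung and kidney were excised, stained with H&E and examined microscopically at 200×.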

With COc1cccc2c1C(=O)c1c(O)c3c(c(O)c1C2=O)C[C@@](O)(C(=O)CO)C[C@@H]3O[C@H]1C[C@H](N)[C@H](O)[C@H](C)O1 [DOX, doxorubicin] the cell viability (MCF-7 cells [1]) was “effectively reduced the viability of MCF-7 cells in a dose-dependent manner”, the “AUC0–∞” value [2] was 36.318 ± 6.517 µg/mL/h and the CL [2] was 2.37 ± 0.467 mL/min/kg. The Cmax [2] was 10275 ± 1219 ng/mL, the “MRT0–∞” value [2] was 3.429 ± 0.658 h and the Vd [2] was 0.300 ± 0.073 L/kg. For the same molecule, the internalization into cells (MCF-7 cells [3]) was “internalized into MCF-7 cells in a time-dependent manner”, the Weight loss (Maximum tolerated dose; single i.v. dose 5 mg/kg DOX) was 2.0% and the Animal death (Maximum tolerated dose; single i.v. dose 5 mg/kg DOX) was 0/3. For the same molecule, the Weight loss (Maximum tolerated dose; single i.v. dose 10 mg/kg DOX) was 7.4%, the Animal death (Maximum tolerated dose; single i.v. dose 10 mg/kg DOX) was 0/3 and the Animal death (Maximum tolerated dose; single i.v. dose 15 mg/kg DOX, 15 mg/kg) was 2 out of 3 and 2/3. For the same molecule, the “DOX content in tumor” value [4] was “negligible after 6 hours”, the internalization into cells (MCF-7/ADR cells) was “substantially reduced” and the bodyweight reduction (In vivo toxicity study; BALB/c nude mice bearing MCF-7/ADR tumors, 5 mg DOX/kg) was 30%. The “H&E histology of main organs (heart, liver, spleen, lung, kidney)” value (In vivo toxicity study; end of the antitumor inhibition test) was “caused cardiotoxicity”.
